Sampled rows, rich in hits. Any-hit rate of the full collection: about 3.1%.
MBD2 inh: MBD2-methylated oligo binding inhibition. 370,000 compounds, 0.31% hits. Q9UBB5. TR-FRET, MBD2 binding to methylated oligonucleotide. inhibition, % at 4.4 µM; in the data active = inhibition above about 13%
ATG4B inhibitor: ATG4B (human) cysteine protease inhibition; Q9Y4P1; AID 504462; 340,000 compounds, 0.51% hits; inhibition, % at 8.33 µM; ATG4B cleavage of LC3-PLA2, NBD-HPC fluorescence, 1 h; in the data active = inhibition above about 40%
CSN deneddyl inh: CSN deneddylation inhibition; inhibition, % at 12.5 µM; Q92905; 360,000 compounds, 0.38% hits; Purified CSN, SCF-Nedd8-OG deneddylation, fluorescence polarization; AID 651999;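 active = pattern-corrected inhibition above about 35%, with an unprinted fluorescence ratio check between 0.5 and 1.5, limit read from the data, passing the limit was not always enough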
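Assay system: purified human Csn5 enzyme expressed in HEK293T cells; measure: % inhibition; also added: SCFSkp2-Nedd8OG substrate at 10 nM final; technique: fluorescence polarization; times: reaction 90 min, room temperature; medium: Tris buffer pH 7.5, NaCl, DTT, Tween-20, trehalose, ovalbumin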
UHRF1 MBD2 ctr: UHRF1 methyl-DNA binding inhibition; UHRF1 binding to methylated oligo, TR-FRET; inhibition, % at 4.4 µM; 370,000 compounds, 0.75% hits; AID 687016; in the data active = inhibition above about 21%;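 also: UHRF1 SRA domain binding a hemimethylated CpG hairpin DNA probe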
rCAG binder: molecules binding r(CAG) RNA repeats. AID 651821. r(CAG) RNA repeat, TO-PRO-1 dye displacement fluorescence. 370,000 compounds, 1.3% hits. inhibition, % at 3 µM;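 active = inhibition above the plate cutoff, the mean of all test compounds on that plate plus 3 SD, cut at about 35% in these data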;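 also: higher means more dye released from RNA so lower well fluorescence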
LEDGF integ inh: blocks HIV-1 LEDGF/p75-dependent DNA integration; 370,000 compounds, 0.64% hits; TR-FRET IN-LEDGF/p75 DNA integration, Eu/Cy5; inhibition, % at 3.7 µM;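 active = inhibition above the screen-wide mean plus 3 SD, cut at about 13% in these data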;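 also: signal is the Cy5 over europium emission ratio at 671 and 618 nm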
IN multimer up: activates HIV-1 integrase multimerization in LEDGF counter-screen | activation, % at 7.7 µM | TR-FRET HIV-1 integrase multimerization, biochemical | shares compounds with LEDGF integ inh | 2,000 compounds, 17% hits; in the data active = activation above about 8.9%
TRFRET interf: TR-FRET optical interference, LEDGF/p75 integration counter-screen; AID 1053135; inhibition, % at 7.7 µM; 2,000 tested, under 10 active; shares compounds with LEDGF integ inh; TR-FRET optical interference counterscreen, HIV-1 IN multimerization;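 active = inhibition above the mean over all tested compounds plus 3 SD, which no compound reached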
LEDGF integ conf: LEDGF/p75-dependent HIV-1 integration inhibition, confirmation; AID 1053136; inhibition, % at 3.7 µM; shares compounds with LEDGF integ inh; 2,000 compounds, 36% hits; TR-FRET LEDGF/p75-dependent HIV-1 integration, biochemical; in the data active = inhibition above about 14%
Large screens that a line does not name were inactive (follow-up assays come after a bar, where shown).

O=C1CC(Nc2ccc(N3CCOCC3)cc2)C(=O)N1c1ccccc1F (stereo unspecified)	LEDGF integ inh 15.3 | IN multimer up inactive | TRFRET interf inactive | LEDGF integ conf inactive
O=c1c(C=NCCCO)c(-c2ccccc2)[nH]n1-c1nc2ccccc2s1	LEDGF integ inh 21 | IN multimer up inactive | TRFRET interf inactive | LEDGF integ conf inactive
Cc1cccc(C(=O)NC(=S)Nc2ccc(N3CCOCC3)cc2)c1	LEDGF integ inh 20.5 | IN multimer up inactive | TRFRET interf inactive | LEDGF integ conf inactive
O=C(Cn1c(-c2cncs2)nc2ccccc21)N1CCCCC1	none (no result: ATG4B inhibitor, CSN deneddyl inh)
C=CCNC(=O)CSc1nc2c(c(=O)[nH]1)CCCC2	none (no result: ATG4B inhibitor, CSN deneddyl inh)
Cc1cc(NC(=O)COC(=O)c2c(Cl)cccc2Cl)no1	none
CC(=O)CC[C@H]1CC[C@]2(CCCN(S(=O)(=O)c3ccccc3)C2)O1	none (no result: ATG4B inhibitor, CSN deneddyl inh)
COc1ccc(CN2C[C@]3(C=C(C)Cn4c(=O)n(-c5ccccc5)c(=O)n43)N(C(=O)OCc3ccccc3)C2=NC(=O)c2ccccc2)c(OC)c1	none (no result: ATG4B inhibitor, CSN deneddyl inh)
Cc1cccc(/C=N/NC(=O)C(C)Nc2cccc3ccccc23)n1 (stereo unspecified)	LEDGF integ inh 32 | IN multimer up inactive | TRFRET interf inactive | LEDGF integ conf inactive
CC(=O)NC1C(=O)N(CCN2CCOCC2)c2ccc(Br)cc21 (stereo unspecified)	LEDGF integ inh 16 | IN multimer up inactive | TRFRET interf inactive | LEDGF integ conf 37

Screens: PubChem BioAssay, several laboratories
